Experimental findings from ChEMBL document CHEMBL1123985, “Oral absorption of cephalosporin antibiotics. 1. Synthesis, biological properties, and oral bioavailability of 7-(arylacetamido)-3-chloro cephalosporins in animals” (J Med Chem, 1988) are described below.

In brackets after ≈: the same amount, converted by molar mass.

The nature of data set [1]: Area under plasma concentration vs time curve observed in Rhesus monkeys after, iv administration of single 30 mg/kg dose. It counts as ADME, organism-based, Macaca mulatta. The arrangement: dose 30 mg/kg, route intravenous. To be noted: rhesus monkey. The method in brief: (§1)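 Rhesus monkeys, adult males, six animals per compound, each given drug orally and iv; fasted overnight. Single 30 mg/kg solution doses, by nasogastric tube (in water) or saphenous vein (in isotonic lactated Ringer). Plasma sampled at intervals, frozen at -70 °C, antibacterial activity by microbiological assay. AUC in μg min/mL; oral bioavailability from oral vs iv AUC.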

A short description of data set [2]: Area under plasma concentration vs time curve observed in Rhesus monkeys after oral administration of single 30 mg/kg dose. It counts as ADME, organism-based, Macaca mulatta. The arrangement: dose 30 mg/kg, route oral. To be noted: rhesus monkey. The gist of the method: as §1
The test system of data set [3] is Canis familiaris. Put plainly: Area under plasma concentration vs time curve observed in female mongrel dogs after, iv administration of single 15 mg/kg dose. As to conditions: dog, in vivo. It counts as ADME, organism-based, Canis lupus familiaris. The arrangement: dose 15 mg/kg, route intravenous. The gist of the method: (§2)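 Six female mongrel dogs (14-23 kg) fasted overnight, bladder catheterized; single 15 mg/kg solution doses by stomach tube (in water, total 500 mL) or cephalic vein (saline or pH 6.0 NaCl/phosphate/acetate buffer). Plasma sampled at intervals; activity by disk-plate agar diffusion against E. coli MB 3804, standards in dog serum or buffer. AUC μg min/mL, mean ± SEM; BA from iv vs po AUC and urinary recovery.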

For data set [4], the system named is Canis familiaris. Briefly: Area under plasma concentration vs time curve observed in female mongrel dogs after, oral administration of single 15 mg/kg dose. It counts as ADME, organism-based, Canis lupus familiaris. As to conditions: dog, in vivo. The arrangement: dose 15 mg/kg, route oral. The gist of the method: as §2
The nature of data set [5]: Oral bioavailability in mouse. It counts as ADME, organism-based. To be noted: in vivo. The method in brief:
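Male Cox mice given water and liquid diet overnight; 20 mg/kg in saline (2 mg/mL) sc or orally; urine from collection cages plus bladder contents over 2 h; activity by agar well assay with Bacillus subtilis ATCC 6633. Bioavailability from percent dose excreted in urine after oral vs parenteral dosing.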

Data set [6] is described as follows: Oral bioavailability in Rhesus monkey. It counts as ADME, organism-based, Macaca mulatta. To be noted: in vivo. The method in brief: as §1
Data set [7] in a line: Oral bioavailability in dog (female mongrel). It counts as ADME, organism-based, Canis lupus familiaris. To be noted: in vivo. The method in brief:
as §2

Data set [8] is described as follows: Dose in urine (24-h urine excretion) in female mongrel dogs after oral administration of single 15 mg/kg dose. It counts as ADME, organism-based, Canis lupus familiaris. Set-up: dose 15 mg/kg, route oral. To be noted: dog. The method in brief:
(§3)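 Female mongrel dogs (n=6), bladder catheter; urine collected at intervals after single 15 mg/kg iv or oral solution dose, frozen; antibiotic activity by disk-plate agar diffusion against E. coli MB 3804 with standards in pH 6.0 buffer; percent of dose recovered in urine.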

Data set [9] has as its system Escherichia coli. Put plainly: Minimum inhibitory concentration against EC14 strain Escherichia coli. It counts as functional.
Data set [10] concerns Klebsiella aerogenes. Briefly: Minimum inhibitory concentration against EB17 strain of Enterobacter aerogenes. It counts as functional.
Data set [11] concerns Klebsiella pneumoniae. Put plainly: Minimum inhibitory concentration against X68 strain of Klebsiella pneumoniae. It counts as functional.
Data set [12] has as its system Salmonella. Put plainly: Minimum inhibitory concentration against X514 strain of Salmonella. It counts as functional.
Data set [13] in a line: Minimum inhibitory concentration against N9 strain of Shigella sonnei. It counts as functional.
Data set [14] relates to Staphylococcus epidermidis. Briefly: Minimum inhibitory concentration against 222 strain of Staphylococcus epidermidis. It counts as functional.
Data set [15] has as its system Staphylococcus epidermidis. Put plainly: Minimum inhibitory concentration against Epil strain of Staphylococcus epidermidis. It counts as functional.
Data set [16] concerns Staphylococcus aureus. Briefly: Minimum inhibitory concentration against S13E strain of Staphylococcus aureus. It counts as functional.
Data set [17] relates to Staphylococcus aureus. Put plainly: Minimum inhibitory concentration against V41 strain of Staphylococcus aureus. It counts as functional.
In data set [18] the test system is Staphylococcus aureus. Put plainly: Minimum inhibitory concentration against X1.1 strain of Staphylococcus aureus. It counts as functional.
Data set [19] deals with Streptococcus pyogenes. Put plainly: Minimum inhibitory concentration against Streptococcus pyogenes C203. It counts as functional.
A short description of data set [20]: (§4) Minimum inhibitory concentration against sens CL strain of Haemophilus influenzae. It counts as functional.
Data set [21] can be described thus: (§5) Minimum inhibitory concentration against res 76 strain of Haemophilus influenzae. It counts as functional.
Data set [22] can be described thus: Dose in urine (24-h urine excretion) in female mongrel dogs after iv administration of single 15 mg/kg dose. It counts as ADME, organism-based, Canis lupus familiaris. Set-up: dose 15 mg/kg, route intravenous. As to conditions: dog. The gist of the method: as §3
In data set [23] the test system is Staphylococcus aureus. Briefly: Minimum inhibitory concentration against 3055 strain of Staphylococcus aureus.
Data set [24] deals with Streptococcus pyogenes. Put plainly: Minimum inhibitory concentration against C203 strain of Streptococcus pyogenes.
Data set [25] has as its system Streptococcus pneumoniae. Put plainly: Minimum inhibitory concentration against park strain of Streptococcus pneumoniae.
Data set [26] concerns Streptococcus pneumoniae. Put plainly: Minimum inhibitory concentration against Park strain of Streptococcus pneumoniae.
In data set [27] the test system is Haemophilus influenzae. Described as §4. It counts as functional.
Data set [28] has as its system Haemophilus influenzae. The data set is described as §5. It counts as functional.
Data set [29] concerns Mus musculus. Put plainly: Efficacy against mouse infected ip with C203 strain of Streptococcus pyogenes, administered po to 19-21-g random sex ICR mice at 1 hr and 5 hr. It counts as functional. The gist of the method:
(§6)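 ICR mice, random sex, 19-21 g, challenged ip with 50-500 LC50 from a frozen organism pool; compound given sc or po at 1 and 5 h after challenge, five 2-fold dose levels, eight mice per level; ED50 derived.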

Data set [30] concerns Mus musculus. Put plainly: Efficacy against mouse infected ip with C203 strain of Streptococcus pyogenes, administered sc to 19-21-g random sex ICR mice at 1 hr and 5 hr. It counts as functional. The gist of the method: as §6
The test system of data set [31] is Mus musculus. Put plainly: Efficacy against mouse infected ip with park strain of Streptococcus pneumoniae administered po to 19-21-g random sex ICR mice at 1 hr and 5 hr. It counts as functional. The method in brief: as §6
The test system of data set [32] is Mus musculus. Put plainly: Efficacy against mouse infected ip with park strain of Streptococcus pneumoniae administered sc to 19-21-g random sex ICR mice at 1 hr and 5 hr. It counts as functional. The method in brief:
as §6

Data set [33] deals with Mus musculus. Put plainly: Efficacy against mouse infected ip with 3055 strain of Staphylococcus aureus, administered po to 19-21-g random sex ICR mice at 1 hr and 5 hr. It counts as functional. The gist of the method:
as §6

Data set [34] concerns Mus musculus. Put plainly: Efficacy against mouse infected ip with 3055 strain of Staphylococcus aureus, administered sc to 19-21-g random sex ICR mice at 1 hr and 5 hr. It counts as functional. The method in brief:
as §6

In data set [35] the test system is Streptococcus pneumoniae. Put plainly: Minimum inhibitory concentration against Park strain of Streptococcus pneumoniae. It counts as functional.
Data set [36] deals with Streptococcus pyogenes. Briefly: Minimum inhibitory concentration against C203 strain of Streptococcus pyogenes. The source holds these as a separate data set.

As usually defined, the AUC is the area under the concentration-time curve, a measure of exposure. The bioavailability is the share of a dose that reaches the circulation, judged against a reference dose that is usually intravenous. Broadly, the ED50 is the midpoint of the dose-response relation.

For the compound `O=C(Cc1ccccc1)N[C@@H]1C(=O)N2C(C(=O)O)=C(Cl)CS[C@H]12`, the AUC is 58300 ng·h/mL in data set [1], 8830 ng·h/mL in data set [2], 97300 ng·h/mL in data set [3] and 16200 ng·h/mL in data set [4]. In addition, the bioavailability turned out to be 37% in data set [5], 15.1% in data set [6] and 17% in data set [7]. Further, the dose excreted in [8] is 15%; in [22], 67%. Besides, the MIC in data set [9] was 8 µg/mL (≈ 22.7 µM); in [10], more than 128 µg/mL; in data set [11], 4 µg/mL (≈ 11.3 µM); in data set [12] it was 4 µg/mL (≈ 11.3 µM); in data set [13], 64 µg/mL (≈ 181 µM); in data set [14] it was 1 µg/mL (≈ 2.83 µM). Besides, the MIC in [15] was 2 µg/mL (≈ 5.67 µM); in [16] it was 32 µg/mL (≈ 90.7 µM); in data set [17] it was 16 µg/mL (≈ 45.4 µM); in data set [18], 0.5 µg/mL (≈ 1.42 µM); in data set [19] it was 0.125 µg/mL (≈ 0.354 µM); in data set [20], 1 µg/mL (≈ 2.83 µM). Moreover, the MIC in data set [21] amounted to 1 µg/mL (≈ 2.83 µM); in data set [23], 0.5 µg/mL (≈ 1.42 µM); in [24] it was 0.125 µg/mL (≈ 0.354 µM); in data set [25], 0.25 µg/mL (≈ 0.709 µM); in data set [26], 0.125 µg/mL (≈ 0.354 µM).

`CC1=C(C(=O)O)N2C(=O)[C@@H](NC(=O)COc3ccccc3)[C@H]2SC1` gave a bioavailability in data set [5] of 37%. In addition, the MIC was more than 128 µg/mL in [9]; more than 128 µg/mL in data set [10]; more than 128 µg/mL in [11]; more than 128 µg/mL in [12]; more than 128 µg/mL in data set [13]; 4 µg/mL (≈ 11.5 µM) in data set [14]. Besides, the MIC was 16 µg/mL (≈ 45.9 µM) in data set [15]; more than 128 µg/mL in [16]; 32 µg/mL (≈ 91.9 µM) in data set [17]; 2 µg/mL (≈ 5.74 µM) in [18]; 2 µg/mL (≈ 5.74 µM) in [19]; 16 µg/mL (≈ 45.9 µM) in data set [27]. Also, the MIC in data set [28] turned out to be 8 µg/mL (≈ 23 µM); in data set [26], 2 µg/mL (≈ 5.74 µM).

Take `N[C@@H](C(=O)N[C@@H]1C(=O)N2C(C(=O)O)=C(Cl)CS[C@H]12)c1ccccc1` [CEFACLOR ANHYDROUS]: in data set [5], the bioavailability came to 76%. The MIC in data set [9] is 1 µg/mL (≈ 2.72 µM); in data set [10], 16 µg/mL (≈ 43.5 µM); in [11] it was 1 µg/mL (≈ 2.72 µM); in data set [12], 0.5 µg/mL (≈ 1.36 µM); in data set [13], 4 µg/mL (≈ 10.9 µM); in data set [14], 4 µg/mL (≈ 10.9 µM). In addition, the MIC in data set [15] was found to be 8 µg/mL (≈ 21.8 µM); in data set [16], 64 µg/mL (≈ 174 µM); in data set [17], 16 µg/mL (≈ 43.5 µM); in data set [18] it was 1 µg/mL (≈ 2.72 µM); in data set [19], 0.25 µg/mL (≈ 0.68 µM); in data set [20], 1 µg/mL (≈ 2.72 µM). Besides, the MIC in [21] is 2 µg/mL (≈ 5.44 µM); in data set [35], 0.5 µg/mL (≈ 1.36 µM); in [23], 1 µg/mL (≈ 2.72 µM); in [36], 0.25 µg/mL (≈ 0.68 µM); in data set [25], 2 µg/mL (≈ 5.44 µM). Besides, the ED50 in data set [29] is 1.25 mg/kg; in [30], 1.25 mg/kg; in [31], 10.7 mg/kg; in data set [32] it was 11.5 mg/kg; in data set [33] it was 1.36 mg/kg; in data set [34] it was 1.32 mg/kg.
